Measured values reported in ChEMBL document CHEMBL2311482, “Antiproliferative and apoptotic effects of compounds from the flower of Mammea siamensis (Miq.) T. Anders. on human cancer cell lines” (Bioorg Med Chem Lett, 2013).
pIC50: −log10 of the molar value. The source made the active and inactive calls. The calls are words filed in the database; no cut-off is given here.

Key:
[1] = Cytotoxicity against human HF19 cells assessed as cell viability after 24 hrs by MTT assay; format: cell-based; details: HF19, 24 h
How it was run: (§1)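 Cells exposed to compounds at 3.125 to 50 µM for 24 h; proliferation read by MTT assay; IC50 (µM) reported. Panel: leukemia lines HL-60, U937, THP-1, Jurkat; stomach KATO III; colon HCT-15; hepatoma HepG2; normal skin fibroblasts NB1RGB and HF-19.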

HepG2 = test: Cytotoxicity against human HepG2 cells assessed as cell viability after 24 hrs by MTT assay; format: functional, cell-based; details: HepG2, 24 h; how it was run: as §1
HL-60 [2] = test: Induction of apoptosis in human HL60 cells assessed as DNA fragmentation at 12.5 uM after 24 hrs by agarose gel electrophoresis; format: functional, cell-based
How it was run: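 HL-60 cells treated with 12.5 µM compound for 24 h; DNA extracted and laddering resolved by agarose gel electrophoresis against a 100 bp marker; representative of three independent experiments.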

U-937 = test: Cytotoxicity against human U937 cells assessed as cell viability after 24 hrs by MTT assay; format: functional, cell-based; details: U-937, 24 h; how it was run: as §1
HCT-15 = test: Cytotoxicity against human HCT15 cells assessed as cell viability after 24 hrs by MTT assay; format: functional, cell-based; details: HCT-15, 24 h; how it was run: as §1
[3] = Cytotoxicity against human NB1RGB cells assessed as cell viability after 24 hrs by MTT assay; format: cell-based; how it was run: as §1
THP-1 = test: Cytotoxicity against human THP1 cells assessed as cell viability after 24 hrs by MTT assay; format: functional, cell-based; details: THP-1, 24 h; how it was run: as §1
Jurkat = test: Cytotoxicity against human Jurkat cells assessed as cell viability after 24 hrs by MTT assay; format: functional, cell-based; how it was run: as §1
[4] = Cytotoxicity against human KATO III cells assessed as cell viability after 24 hrs by MTT assay; format: functional, cell-based; how it was run: as §1
HL-60 [5] = test: Cytotoxicity against human HL60 cells assessed as cell viability after 24 hrs by MTT assay; format: functional, cell-based; details: HL-60, 24 h; how it was run: as §1
HL-60 [6] = test: Induction of apoptosis in human HL60 cells assessed as chromatin condensation at 12.5 uM after 24 hrs by Hoechst 33258 staining-based fluorescent microscopy; format: functional, cell-based
How it was run: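 Nuclear morphology: HL-60 cells treated 24 h with 12.5 µM compound, stained with Hoechst 33258, and viewed by fluorescence microscopy at ×400; representative of three independent experiments.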

HL-60 [7] = test: Induction of apoptosis in human HL60 cells assessed as PARP cleavage at 12.5 uM by Western blot analysis; format: functional, cell-based; details: TDE = time-dependent effect
How it was run: (§2)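 HL-60 cells given 12.5 µM compound for 6–24 h, then lysed; caspase-3 and PARP (cleavage) probed by Western blot with β-actin as loading control; representative of three independent experiments.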

HL-60 [8] = test: Induction of apoptosis in human HL60 cells assessed as activation of caspase 3 at 12.5 uM by Western blot analysis; format: functional, cell-based; details: TDE = time-dependent effect; how it was run: as §2
HL-60 [9] = test: Induction of apoptosis in human HL60 cells assessed as DNA fragmentation at 12.5 uM by agarose gel electrophoresis; format: functional, cell-based; details: TDE = time-dependent effect
How it was run: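 Time course: HL-60 cells exposed to 12.5 µM compound for 6–24 h; DNA fragmentation assessed by agarose gel electrophoresis; representative of three independent experiments.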

HL-60 [10] = test: Induction of apoptosis in human HL60 cells assessed as DNA fragmentation at 12.5 uM after 24 hrs by agarose gel electrophoresis in presence of caspase inhibitior Z-VAD-FMK and Z-DEVD-FMK; format: functional, cell-based
How it was run: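 HL-60 cells pretreated 1 h with 50 µM caspase inhibitor (z-VAD-FMK, broad; z-DEVD-FMK, caspase-3), then given 12.5 µM compound for 24 h; DNA fragmentation by agarose gel electrophoresis; representative of three independent experiments.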

Structure (SMILES) | pIC50 [1] | pIC50 (HepG2) | Activity (HL-60 [2]) | pIC50 (U-937) | pIC50 (HCT-15) | pIC50 [3] | pIC50 (THP-1) | pIC50 (Jurkat) | pIC50 [4] | pIC50 (HL-60 [5]) | Activity (HL-60 [6]) | Activity (HL-60 [7]) | Activity (HL-60 [8]) | Activity (HL-60 [9]) | Activity (HL-60 [10])
CCCC(=O)c1c2c(c3oc(=O)cc(CCC)c3c1O)C=CC(C)(C)O2 | < 4.30 | < 4.30 | inactive | 4.32 | < 4.30 | < 4.30 | < 4.30 | < 4.30 | < 4.30 | 4.43 |  |  |  |  | 
CCC(C)C(=O)c1c(O)c2c(c3c([C@@H](O)CC)cc(=O)oc13)OC(C(C)(C)O)C2 (some centres not stated) | < 4.30 | < 4.30 | inactive | 4.48 | < 4.30 | < 4.30 | 4.39 | < 4.30 | < 4.30 | 4.54 |  |  |  |  | 
CCC(C)C(=O)c1c(O)c(CC=C(C)C)c(O)c2c([C@@H](O)CC)cc(=O)oc12 (some centres not stated) | < 4.30 | < 4.30 | Active | 4.73 | < 4.30 | < 4.30 | 5.03 | 4.53 | 4.62 | 4.86 | Active |  |  |  | 
O=c1cc(-c2ccc(O)c(-c3c(O)cc(O)c4c(=O)cc(-c5ccc(O)cc5)oc34)c2)oc2cc(O)cc(O)c12 [AMENTOFLAVONE] | < 4.30 | < 4.30 | inactive | < 4.30 | < 4.30 | < 4.30 | < 4.30 | < 4.30 | < 4.30 | < 4.30 |  |  |  |  | 
O=c1cc(-c2ccc(O)cc2)oc2cc(O)c([C@@H]3O[C@H](CO)[C@@H](O)[C@H](O)[C@H]3O)c(O)c12 [ISOVITEXIN] | < 4.30 | < 4.30 | inactive | < 4.30 | < 4.30 | < 4.30 | < 4.30 | < 4.30 | < 4.30 | < 4.30 |  |  |  |  | 
CCCC(=O)c1c(O)c(C/C=C(\C)CCC=C(C)C)c(O)c2c([C@@H](O)CC)cc(=O)oc12 [KAYEASSAMIN A] | < 4.30 | < 4.30 | Active | 4.70 | < 4.30 | < 4.30 | 4.78 | 4.70 | 4.92 | 4.93 | Active | tde | tde | tde | inactive
CCC(C)C(=O)c1c(O)c(C/C=C(\C)CCC=C(C)C)c(O)c2c([C@@H](O)CC)cc(=O)oc12 (some centres not stated) [SURANGIN C] | < 4.30 | < 4.30 | Active | 4.56 | < 4.30 | < 4.30 | 4.67 | 4.64 | 4.97 | 4.88 | Active |  |  |  | 
